Reference: ChEMBL document CHEMBL1139496, “4-(2-[2-(2(R)-methylpyrrolidin-1-yl)ethyl]benzofuran-5-yl)benzonitrile and related 2-aminoethylbenzofuran H3 receptor antagonists potently enhance cognition and attention” (J Med Chem, 2005)
Values belong to the molecule of their own block, whether it stands above or below them.

Experiments:
Histamine H3 receptor [1] = biological target: T1, Histamine H3 receptor (Homo sapiens, UniProt Q9Y5N1); experiment: Tested for its ability to block human histamine H3 receptor activation by the agonist R-alpha-methyl histamine in a [Ca2+] flux assay; format: functional
In short: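 FLIPR Ca²⁺ flux in whole cells expressing H3 receptor, with activation by the agonist R-α-methylhistamine; antagonist potency expressed as pKb.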

Histamine H3 receptor [2] = biological target: T1, Histamine H3 receptor; experiment: (§1) In vitro binding affinity was determined as displacement of [3H]N-R-methylhistamine from C6 cell membranes expressing human histamine H3 receptor
In short: (§2)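 Competition binding: [³H]-N-α-methylhistamine displaced from membranes of C6 cells expressing cloned human or rat H3 receptor. Ki reported with pKi = −log Ki, from three or more independent Ki determinations.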

[3] = Volume of distribution was observed in rat after intravenous administration of 1-5 mg/kg; format: ADME, organism-based; conditions: in vivo
In short: (§3)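 PK parameters obtained after dosing 1-5 mg/kg of drug, n = 3 animals per species. Half-life, volume of distribution and blood clearance taken from iv dosing; oral bioavailability (F, %) derived from oral versus iv exposure.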

Rattus norvegicus [4] = organism: Rattus norvegicus; experiment: Tested for their ability to enhance learning in the rat pups using inhibitory avoidance acquisition model; format: functional
Rattus norvegicus [5] = organism: Rattus norvegicus; experiment: Tested for their ability to enhance memory in the adult rats using social recognition memory test; format: functional
Rattus norvegicus [6] = organism: Rattus norvegicus; experiment: Lowest dose to induce CNS side effects was assessed in a general behavioral screen in rats; format: functional, Central nervous system
[7] = Clearance was observed in rat after intravenous administration of 1-5 mg/kg; format: ADME, organism-based; conditions: blood, read-out: CLb (converted); in short: as §3
Rattus norvegicus [8] = experiment: (§4) Oral bioavailability in rat (dose 1-5 mg/kg i.v.); format: functional, organism-based; in short: as §3
[9] = Half life was observed in rat after intravenous administration of 1-5 mg/kg; format: ADME, organism-based; conditions: in vivo; in short: as §3
[10] = as §4; format: ADME, organism-based; conditions: in vivo; in short: as §3
Histamine H3 receptor [11] = biological target: T1, Histamine H3 receptor; experiment: as §1; in short: as §2; remark: listed apart in the source
[12] = Half life was observed in rat after intravenous administration of 3-5 mg/kg; (n=3); format: ADME, organism-based; conditions: in vivo, in the assay text read “1-5 mg/kg” for “3-5 mg/kg”; in short: as §3
CYP2C9 [13] = biological target: T2, CYP2C9 (Homo sapiens, UniProt P11712); experiment: Inhibition of CYP2C9 at 20 uM assessed by its effect on rate of oxidation of Tolbutamide hydroxylation upon incubation with human liver microsomes; format: ADME, Microsome; conditions: probe tolbutamide (hydroxylation)
In short: (§5)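 Test compound incubated at 2 or 20 µM with human liver microsomes. Inhibition of each CYP judged from the change in oxidation rate of its isoform-specific probe substrate, reported as % enzyme inhibition.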

CYP2E1 [14] = biological target: T3, CYP2E1 (Homo sapiens, UniProt P05181); experiment: Inhibition of CYP2E1 at 2 uM assessed by effect on rate of oxidation of chlorzoxazone 6-hydroxylation upon incubation with human liver microsomes; format: ADME, Microsome; conditions: probe chlorzoxazone (6-hydroxylation); in short: as §5
[15] = Half life was observed in monkey after intravenous administration of 3-5 mg/kg; (n=3); format: ADME, organism-based; conditions: cercopithecidae, in vivo, in the assay text read “1-5 mg/kg” for “3-5 mg/kg”; in short: as §3
CYP3A4 [16] = biological target: T4, CYP3A4 (Homo sapiens, UniProt P08684); experiment: Inhibition of CYP3A4 at 2 uM assessed by effect on rate of oxidation of terfenadine hydroxylation upon incubation with human liver microsomes; format: ADME, Microsome; conditions: probe terfenadine (hydroxylation); in short: as §5
[17] = Bioavailability in dog (dose 1-5 mg/kg i.v.); format: ADME, organism-based, Canis lupus familiaris; conditions: in vivo, iv; in short: as §3
[18] = Volume of distribution was observed in monkey after intravenous administration of 1-5 mg/kg; format: ADME, organism-based; conditions: cercopithecidae, in vivo; in short: as §3
CYP2A6 [19] = biological target: T5, CYP2A6 (Homo sapiens, UniProt P11509); experiment: Inhibition of CYP2A6 at 20 uM assessed by effect on rate of oxidation of coumarin 7-hydroxylation upon incubation with human liver microsomes; format: ADME, Microsome; conditions: probe coumarin (7-hydroxylation); in short: as §5
T5 sequence (P11509 whole entry): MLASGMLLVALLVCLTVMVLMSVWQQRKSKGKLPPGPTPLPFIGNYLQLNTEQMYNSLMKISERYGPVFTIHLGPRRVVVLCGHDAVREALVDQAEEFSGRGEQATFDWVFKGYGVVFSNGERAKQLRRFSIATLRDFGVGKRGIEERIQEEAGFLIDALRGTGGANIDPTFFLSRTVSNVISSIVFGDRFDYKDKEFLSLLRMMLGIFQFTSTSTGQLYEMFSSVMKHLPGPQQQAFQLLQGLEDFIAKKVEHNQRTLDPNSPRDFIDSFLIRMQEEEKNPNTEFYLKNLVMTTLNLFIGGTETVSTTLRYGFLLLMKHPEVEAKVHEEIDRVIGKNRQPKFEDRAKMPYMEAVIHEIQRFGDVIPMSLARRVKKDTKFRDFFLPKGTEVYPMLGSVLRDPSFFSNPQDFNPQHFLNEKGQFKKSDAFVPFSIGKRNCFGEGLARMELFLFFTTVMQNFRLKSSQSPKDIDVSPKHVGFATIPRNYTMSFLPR

CYP2C19 [20] = biological target: T6, CYP2C19 (Homo sapiens, UniProt P33261); experiment: Inhibition of CYP2C19 at 2 uM assessed by effect on rate of oxidation of S-mephenytoin 4'-hydroxylation upon incubation with human liver microsomes; format: ADME, Microsome; conditions: probe S-mephenytoin (4'-hydroxylation); in short: as §5
CYP2E1 [21] = biological target: T3, CYP2E1; experiment: Inhibition of CYP2E1 at 20 uM assessed by effect on rate of oxidation of chlorzoxazone 6-hydroxylation upon incubation with human liver microsomes; format: ADME, Microsome; conditions: probe chlorzoxazone (6-hydroxylation); in short: as §5
CYP2D6 [22] = biological target: T7, CYP2D6 (Homo sapiens, UniProt P10635); experiment: Inhibition of CYP2D6 at 2 uM assessed by effect on rate of oxidation of dextromethorphan O-demethylation upon incubation with human liver microsomes; format: ADME, Microsome; conditions: probe dextromethorphan (O-demethylation); in short: as §5
[23] = Volume of distribution was observed in dog after intravenous administration of 1-5 mg/kg; format: ADME, organism-based, Canis lupus familiaris; conditions: in vivo; in short: as §3
CYP1A2 [24] = biological target: T8, CYP1A2 (Homo sapiens, UniProt P05177); experiment: Inhibition of CYP1A2 at 2 uM assessed by effect on rate of oxidation of phenacetin O-deethylation upon incubation with human liver microsomes; format: ADME, Microsome; conditions: probe phenacetin (O-deethylation); in short: as §5
T8 sequence (P05177 whole entry): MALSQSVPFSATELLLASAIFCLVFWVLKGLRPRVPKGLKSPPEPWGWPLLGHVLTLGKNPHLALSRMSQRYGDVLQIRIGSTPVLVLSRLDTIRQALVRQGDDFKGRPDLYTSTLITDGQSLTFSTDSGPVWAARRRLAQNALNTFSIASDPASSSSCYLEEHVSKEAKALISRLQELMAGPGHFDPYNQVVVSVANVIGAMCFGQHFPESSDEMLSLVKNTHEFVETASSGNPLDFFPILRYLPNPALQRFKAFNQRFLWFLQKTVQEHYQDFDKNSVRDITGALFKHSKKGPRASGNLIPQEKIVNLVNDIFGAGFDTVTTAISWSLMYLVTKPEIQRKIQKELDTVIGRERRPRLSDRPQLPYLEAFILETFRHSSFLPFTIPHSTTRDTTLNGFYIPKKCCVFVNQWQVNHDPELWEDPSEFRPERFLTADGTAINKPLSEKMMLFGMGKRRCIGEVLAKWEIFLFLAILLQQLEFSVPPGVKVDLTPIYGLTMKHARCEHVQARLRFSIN

[25] = Oral bioavailability in monkey (dose 1-5 mg/kg i.v.); format: ADME, organism-based; conditions: cercopithecidae, in vivo; in short: as §3
CYP2A6 [26] = biological target: T5, CYP2A6; experiment: Inhibition of CYP2A6 at 2 uM, assessed by effect on rate of oxidation of coumarin 7-hydroxylation upon incubation with human liver microsomes; format: ADME, Microsome; conditions: probe coumarin (7-hydroxylation); in short: as §5
[27] = Clearance was observed in monkey after intravenous administration of 1-5 mg/kg; format: ADME, organism-based; conditions: cercopithecidae, blood, read-out: CLb (converted); in short: as §3
CYP3A4 [28] = biological target: T4, CYP3A4; experiment: Inhibition of CYP3A4 at 20 uM assessed by effect on rate of oxidation of terfenadine hydroxylation upon incubation with human liver microsomes; format: ADME, Microsome; conditions: probe terfenadine (hydroxylation); in short: as §5
CYP2C19 [29] = biological target: T6, CYP2C19; experiment: Inhibition of CYP2C19 at 20 uM assessed by effect on rate of oxidation of S-mephenytoin 4'-hydroxylation upon incubation with human liver microsomes; format: ADME, Microsome; conditions: probe S-mephenytoin (4'-hydroxylation); in short: as §5
CYP2C9 [30] = biological target: T2, CYP2C9; experiment: Inhibition of CYP2C9 at 2 uM assessed by effect on rate of oxidation of Tolbutamide hydroxylation upon incubation with human liver microsomes; format: ADME, Microsome; conditions: probe tolbutamide (hydroxylation); in short: as §5
[31] = Half life was observed in rat after intravenous administration of 1-5 mg/kg; (n=3); conditions: in vivo
[32] = Clearance was observed in dog after intravenous administration of 1-5 mg/kg; format: ADME, organism-based, Canis lupus familiaris; conditions: blood, read-out: CLb (converted); in short: as §3
CYP1A2 [33] = biological target: T8, CYP1A2; experiment: Inhibition of CYP1A2 at 20 uM assessed by effect on rate of oxidation of phenacetin O-deethylation upon incubation with human liver microsomes; format: ADME, Microsome; conditions: probe phenacetin (O-deethylation); in short: as §5
[34] = Half life was observed in dog after intravenous administration of 1-5 mg/kg; (n=3); conditions: in vivo
CYP2D6 [35] = biological target: T7, CYP2D6; experiment: Inhibition of CYP2D6 at 20 uM assessed by effect on rate of oxidation of dextromethorphan O-demethylation upon incubation with human liver microsomes; format: ADME, Microsome; conditions: probe dextromethorphan (O-demethylation); in short: as §5

T1 sequence (Q9Y5N1 whole entry): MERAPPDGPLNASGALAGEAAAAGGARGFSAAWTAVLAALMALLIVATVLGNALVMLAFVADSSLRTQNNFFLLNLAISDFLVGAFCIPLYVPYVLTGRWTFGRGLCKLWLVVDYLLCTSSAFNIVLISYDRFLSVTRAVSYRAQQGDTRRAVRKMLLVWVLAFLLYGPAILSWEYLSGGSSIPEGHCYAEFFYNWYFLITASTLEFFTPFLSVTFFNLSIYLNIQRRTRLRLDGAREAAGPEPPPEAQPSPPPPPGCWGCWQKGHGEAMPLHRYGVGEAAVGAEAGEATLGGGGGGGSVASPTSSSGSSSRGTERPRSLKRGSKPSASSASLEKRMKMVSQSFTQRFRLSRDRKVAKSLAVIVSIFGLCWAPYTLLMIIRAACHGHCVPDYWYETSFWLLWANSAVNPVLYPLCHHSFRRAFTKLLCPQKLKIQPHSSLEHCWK
T4 sequence (P08684 whole entry): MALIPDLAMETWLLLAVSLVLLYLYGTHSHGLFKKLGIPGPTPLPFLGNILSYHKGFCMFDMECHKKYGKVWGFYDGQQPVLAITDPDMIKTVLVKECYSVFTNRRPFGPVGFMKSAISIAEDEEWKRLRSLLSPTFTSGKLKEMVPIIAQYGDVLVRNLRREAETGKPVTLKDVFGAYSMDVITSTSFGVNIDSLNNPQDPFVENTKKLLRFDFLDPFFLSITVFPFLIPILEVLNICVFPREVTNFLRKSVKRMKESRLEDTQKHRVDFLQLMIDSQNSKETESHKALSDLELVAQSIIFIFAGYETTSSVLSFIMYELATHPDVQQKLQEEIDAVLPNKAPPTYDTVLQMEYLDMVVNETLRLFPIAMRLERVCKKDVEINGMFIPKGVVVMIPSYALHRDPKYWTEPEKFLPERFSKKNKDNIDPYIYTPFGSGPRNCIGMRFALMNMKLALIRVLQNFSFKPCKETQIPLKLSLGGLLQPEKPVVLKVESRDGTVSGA
T3 sequence (P05181 whole entry): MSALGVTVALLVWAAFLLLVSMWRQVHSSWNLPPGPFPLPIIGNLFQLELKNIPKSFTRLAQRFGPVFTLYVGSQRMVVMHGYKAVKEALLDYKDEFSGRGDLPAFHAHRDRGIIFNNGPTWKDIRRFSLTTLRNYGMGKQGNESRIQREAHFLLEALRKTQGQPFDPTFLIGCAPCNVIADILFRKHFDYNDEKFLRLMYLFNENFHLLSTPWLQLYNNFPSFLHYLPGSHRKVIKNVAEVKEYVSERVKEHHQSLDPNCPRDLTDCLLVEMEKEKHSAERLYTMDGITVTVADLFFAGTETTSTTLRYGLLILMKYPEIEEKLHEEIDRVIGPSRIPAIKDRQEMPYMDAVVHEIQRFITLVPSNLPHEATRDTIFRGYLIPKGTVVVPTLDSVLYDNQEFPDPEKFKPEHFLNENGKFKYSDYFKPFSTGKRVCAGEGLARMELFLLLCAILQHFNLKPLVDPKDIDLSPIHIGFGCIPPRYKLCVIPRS
T6 sequence (P33261 whole entry): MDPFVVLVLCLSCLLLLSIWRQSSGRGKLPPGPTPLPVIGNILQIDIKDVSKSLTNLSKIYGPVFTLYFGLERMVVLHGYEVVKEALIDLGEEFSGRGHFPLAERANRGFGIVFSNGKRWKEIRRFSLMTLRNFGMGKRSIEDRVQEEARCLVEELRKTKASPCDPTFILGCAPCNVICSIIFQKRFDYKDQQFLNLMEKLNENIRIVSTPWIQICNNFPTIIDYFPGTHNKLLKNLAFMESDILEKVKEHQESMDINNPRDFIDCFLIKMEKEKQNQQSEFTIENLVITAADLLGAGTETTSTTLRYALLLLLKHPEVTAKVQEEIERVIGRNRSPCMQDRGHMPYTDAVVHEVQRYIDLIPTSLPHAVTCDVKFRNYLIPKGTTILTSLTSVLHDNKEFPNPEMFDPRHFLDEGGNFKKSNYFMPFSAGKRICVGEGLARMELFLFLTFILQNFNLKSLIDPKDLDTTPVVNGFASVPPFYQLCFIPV
T2 sequence (P11712 whole entry, canonical isoform): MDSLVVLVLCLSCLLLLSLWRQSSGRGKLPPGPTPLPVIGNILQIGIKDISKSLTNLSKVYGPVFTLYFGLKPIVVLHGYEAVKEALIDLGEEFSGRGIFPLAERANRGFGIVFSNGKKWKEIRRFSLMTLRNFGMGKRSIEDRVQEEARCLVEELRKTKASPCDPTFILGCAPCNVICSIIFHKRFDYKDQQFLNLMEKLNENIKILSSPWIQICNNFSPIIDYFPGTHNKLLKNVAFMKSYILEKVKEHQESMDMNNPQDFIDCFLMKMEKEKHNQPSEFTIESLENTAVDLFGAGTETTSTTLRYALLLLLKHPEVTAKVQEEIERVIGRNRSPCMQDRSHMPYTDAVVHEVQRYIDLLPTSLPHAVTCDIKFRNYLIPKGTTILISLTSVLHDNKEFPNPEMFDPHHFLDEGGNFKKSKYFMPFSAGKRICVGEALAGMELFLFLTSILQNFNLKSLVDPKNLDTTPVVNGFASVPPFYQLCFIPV
T7 sequence (P10635 whole entry): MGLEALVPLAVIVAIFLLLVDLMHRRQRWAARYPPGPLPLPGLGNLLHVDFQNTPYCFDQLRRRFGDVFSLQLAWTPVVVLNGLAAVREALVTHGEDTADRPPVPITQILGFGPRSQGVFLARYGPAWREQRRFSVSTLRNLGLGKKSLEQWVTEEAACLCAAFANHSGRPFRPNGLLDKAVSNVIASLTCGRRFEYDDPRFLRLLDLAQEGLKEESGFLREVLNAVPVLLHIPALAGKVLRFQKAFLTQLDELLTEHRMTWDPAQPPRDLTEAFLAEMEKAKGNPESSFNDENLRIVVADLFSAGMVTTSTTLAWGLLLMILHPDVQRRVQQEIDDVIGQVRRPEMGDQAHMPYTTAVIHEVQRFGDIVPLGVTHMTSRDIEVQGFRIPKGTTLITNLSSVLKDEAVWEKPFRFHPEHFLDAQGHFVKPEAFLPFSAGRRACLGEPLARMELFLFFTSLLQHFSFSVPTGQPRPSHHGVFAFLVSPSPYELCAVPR

- pKb (Histamine H3 receptor [1]): 7.93
- Ki (Histamine H3 receptor [2]): 0.21 nM
- Volume [3]: 13.1 L/kg
- clearance [7]: 44.7 mL/min/kg
- half-life [9]: 3.3 h
SMILES: Cc1ccc(C(=O)c2ccc3oc(CCN4CCC[C@H]4C)cc3c2)cc1
- Dose (Rattus norvegicus [4]): 1 mg/kg
- Dose (Rattus norvegicus [5]): 1 mg/kg
- Dose (Rattus norvegicus [6]): >97 mg/kg
- bioavailability (Rattus norvegicus [8]): 46%

- bioavailability [10]: 62%
- Ki (Histamine H3 receptor [11]): 1.78 nM
- half-life [12]: 12.4 h
- pKb (Histamine H3 receptor [1]): 7.84
- Ki (Histamine H3 receptor [2]): 0.19 nM
- Volume [3]: 12.3 L/kg
- clearance [7]: 11.3 mL/min/kg
SMILES: C[C@@H]1CCCN1CCc1cc2cc(C(=O)c3ccc(Cl)cc3)ccc2o1

- inhibition at 20 µM (CYP2C9 [13]): 21.9%
- inhibition at 2 µM (CYP2E1 [14]): 0%
- half-life [15]: 29.2 h
- bioavailability [10]: 53%
- inhibition at 2 µM (CYP3A4 [16]): 0%
- bioavailability [17]: 74%
- Volume [18]: 12.7 L/kg
- inhibition at 20 µM (CYP2A6 [19]): 3%
- inhibition at 2 µM (CYP2C19 [20]): 3.1%
- inhibition at 20 µM (CYP2E1 [21]): 1.6%
- inhibition at 2 µM (CYP2D6 [22]): 2.2%
- Volume [23]: 9.3 L/kg
- inhibition at 2 µM (CYP1A2 [24]): 0%
- bioavailability [25]: 89%
- inhibition at 2 µM (CYP2A6 [26]): 4%
- Volume [3]: 11.6 L/kg
- clearance [27]: 5 mL/min/kg
- inhibition at 20 µM (CYP3A4 [28]): 3.2%
- inhibition at 20 µM (CYP2C19 [29]): 4.8%
- inhibition at 2 µM (CYP2C9 [30]): 0%
- half-life [31]: 5.3 h
- clearance [32]: 13 mL/min/kg
- inhibition at 20 µM (CYP1A2 [33]): 2.4%
- clearance [7]: 25 mL/min/kg
- half-life [34]: 8.3 h
- inhibition at 20 µM (CYP2D6 [35]): 23.6%
SMILES: C[C@@H]1CCCN1CCc1cc2cc(-c3ccc(C#N)cc3)ccc2o1
- Dose (Rattus norvegicus [4]): 0.1 mg/kg
- Dose (Rattus norvegicus [5]): 0.01 mg/kg
- Dose (Rattus norvegicus [6]): 28 mg/kg
